The record followed here is ChEMBL document CHEMBL4014308, “Amphiphilic Tobramycin-Lysine Conjugates Sensitize Multidrug Resistant Gram-Negative Bacteria to Rifampicin and Minocycline” (J Med Chem, 2017).

As a reminder, the MIC is the lowest concentration found to suppress growth. One may read the mortality as the share of the test organisms that died.

Assay type in all cases: functional
Assay [1] deals with Pseudomonas aeruginosa. Nature of the assay: Antibacterial activity against multidrug/extremely drug-resistant/colistin-resistant Pseudomonas aeruginosa isolate 91433 after 18 hrs by microtiter dilution assay. The settings on record: isolate 91433, 18 h. A digest of the protocol:
(§1)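 Broth microdilution following CLSI guidelines. An overnight culture was adjusted to 0.5 McFarland in saline, then diluted 1:50 in Mueller-Hinton broth. This inoculum was added in equal volume to 2-fold serial dilutions of agent in MHB and incubated 18 h at 37 °C. MIC was the lowest concentration with no visible growth.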

The subject of assay [2] is Pseudomonas aeruginosa. Nature of the assay: Antibacterial activity against multidrug/extremely drug-resistant/colistin-susceptible Pseudomonas aeruginosa isolate 100036 after 18 hrs by microtiter dilution assay. The settings on record: isolate 100036, 18 h. A digest of the protocol:
as §1

The test system of assay [3] is Acinetobacter baumannii. Kind of assay: Antibacterial activity against multidrug-resistant Acinetobacter baumannii AB030 after 18 hrs by microtiter dilution assay. Particulars: AB030, 18 h. A digest of the protocol: as §1
In assay [4] the test system is Pseudomonas aeruginosa. Kind of assay: Antibacterial activity against multidrug/extremely drug-resistant/colistin-susceptible Pseudomonas aeruginosa isolate P262-101856 infected in Galleria mellonella assessed as mortality at 75 mg/kg after 24 hrs relative to control. The settings on record: isolate P262-101856, 24 h. A digest of the protocol:
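Galleria mellonella larvae (about 250 mg, used within 7 days; 15 per group) were injected with 10 µL of XDR P. aeruginosa P262 at 1.0×10^3 CFU/mL. At 2 h they received a single 10 µL injection: monotherapy at 75 mg/kg, or combinations at 12.5+12.5 to 75+75 mg/kg. PBS vehicle served as control. Survival was scored over 24 h at 37 °C.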

In assay [5] the test system is Pseudomonas aeruginosa. Nature of the assay: Antibacterial activity against Pseudomonas aeruginosa PAO1 after 25 serial passages at 0.125 times MIC by microtiter dilution assay.
For assay [6], the system named is Pseudomonas aeruginosa. Nature of the assay: Bactericidal activity against Pseudomonas aeruginosa PAO1 at 0.125 times antibacterial MIC after 6 hrs.
Assay [7] concerns Acinetobacter baumannii. Nature of the assay: Antibacterial activity against multidrug-resistant Acinetobacter baumannii AB031 after 18 hrs by microtiter dilution assay. Particulars: AB031, 18 h. A digest of the protocol: as §1
Assay [8] has as its system Enterobacter cloacae. Nature of the assay: Antibacterial activity against multidrug-resistant Enterobacter cloacae 117029 after 18 hrs by microtiter dilution assay. The settings on record: Enterobacter cloacae, 117029, 18 h. A digest of the protocol: as §1
Assay [9] concerns Pseudomonas aeruginosa. Nature of the assay: Antibacterial activity against Pseudomonas aeruginosa PAO1 after 18 hrs by microtiter dilution assay. Particulars: PAO1, 18 h. The method in brief: as §1
The test system of assay [10] is Pseudomonas aeruginosa. Nature of the assay: Antibacterial activity against multidrug/extremely drug-resistant/colistin-susceptible Pseudomonas aeruginosa isolate P264-104354 after 18 hrs by microtiter dilution assay. Particulars: isolate P264-104354, 18 h. A digest of the protocol: as §1
Assay [11] relates to Pseudomonas aeruginosa. Nature of the assay: Bactericidal activity against Pseudomonas aeruginosa PAO1 at 4 times antibacterial MIC after 2 hrs. A digest of the protocol:
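Time-kill with P. aeruginosa PAO1. A 0.5 McFarland suspension was diluted 1:50 in LB broth and exposed to agent in PBS (pH 7.2) at 1/2×, 1×, 2× or 4× MIC at 37 °C for 6 h. Samples at 0, 10, 30, 60, 90, 120, 240 and 360 min were serially diluted in PBS, plated on LB agar, and colonies counted after 20 h at 37 °C.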

For assay [12], the system named is Acinetobacter baumannii. Kind of assay: Antibacterial activity against multidrug-resistant Acinetobacter baumannii 110193 after 18 hrs by microtiter dilution assay. The settings on record: Acinetobacter baumannii, 110193, 18 h. A digest of the protocol: as §1
Assay [13] relates to Pseudomonas aeruginosa. Kind of assay: Antibacterial activity against multidrug/extremely drug-resistant/colistin-susceptible Pseudomonas aeruginosa isolate P262-101856 after 18 hrs by microtiter dilution assay. Particulars: isolate P262-101856, 18 h. A digest of the protocol:
as §1

In assay [14] the test system is Acinetobacter baumannii. Nature of the assay: Antibacterial activity against multidrug-resistant Acinetobacter baumannii AB027 after 18 hrs by microtiter dilution assay. The settings on record: AB027, 18 h. The method in brief:
as §1

Assay [15] has as its system Pseudomonas aeruginosa. Nature of the assay: Antibacterial activity against multidrug/extremely drug-resistant/colistin-susceptible Pseudomonas aeruginosa isolate P259-96918 after 18 hrs by microtiter dilution assay. Particulars: isolate P259-96918, 18 h. The method in brief:
as §1

The test system of assay [16] is Pseudomonas aeruginosa. Nature of the assay: Antibacterial activity against multidrug/extremely drug-resistant/colistin-susceptible Pseudomonas aeruginosa isolate 101885 after 18 hrs by microtiter dilution assay. Particulars: isolate 101885, 18 h. The method in brief: as §1
The subject of assay [17] is Pseudomonas aeruginosa. Kind of assay: Antibacterial activity against multidrug/extremely drug-resistant/colistin-resistant Pseudomonas aeruginosa isolate 101243 after 18 hrs by microtiter dilution assay. The settings on record: isolate 101243, 18 h. A digest of the protocol: as §1
Assay [18] deals with Klebsiella pneumoniae. Nature of the assay: Antibacterial activity against multidrug-resistant Klebsiella pneumoniae 116381 after 18 hrs by microtiter dilution assay. Particulars: Klebsiella pneumoniae, 116381, 18 h. A digest of the protocol: as §1

In brackets after ≈: the same amount, converted by molar mass. Activity calls are given as the source filed them. The calls are words filed in the database; no cut-off is given here.

As for `CO[C@H]1/C=C/O[C@@]2(C)Oc3c(C)c(O)c4c(O)c(c(/C=N/N5CCN(C)CC5)c(O)c4c3C2=O)NC(=O)/C(C)=C\C=C\[C@H](C)[C@H](O)[C@@H](C)[C@@H](O)[C@@H](C)[C@H](OC(C)=O)[C@@H]1C` [RIFAMPIN], the MIC is 16 mg/L (≈ 19.4 µM) in assay [1]; 16 mg/L (≈ 19.4 µM) in assay [2]; over 256 mg/L in assay [3]; 2 mg/L (≈ 2.43 µM) in assay [7]; 16 mg/L (≈ 19.4 µM) in assay [8]; 16 mg/L (≈ 19.4 µM) in assay [9]. Moreover, the MIC came to 16 mg/L (≈ 19.4 µM) in [10]; 2 mg/L (≈ 2.43 µM) in assay [12]; 1020 mg/L (≈ 1240 µM) in assay [13]; 2 mg/L (≈ 2.43 µM) in [14]; 16 mg/L (≈ 19.4 µM) in assay [15]; 16 mg/L (≈ 19.4 µM) in assay [16]. Also, the MIC came out at 8 mg/L (≈ 9.72 µM) in assay [17] and 1020 mg/L (≈ 1240 µM) in assay [18]. Moreover, the mortality at 75 mg/kg in assay [4] amounted to 100%. Also, the outcome in [5] and in [11] was Active. In addition, in assay [6], the result was inactive.
